Each structure is given as a SMILES string.

The data set in a line: Toxicity liver stage against HepG2, at 10uM. Format: cell-based. Set-up: test concentration 10 uM, cell line HepG2-A16-CD81EGFP. The settings on record: human, HepG2-A16-CD81EGFP cells; read-out: INHIBITION
An outline of the steps: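 Uninfected HepG2-A16-CD81EGFP cells, 3 × 10^3 per well, 1536-well, plated on prespotted compound at 10 μM final, parasite-free screening media added to match infected plates; puromycin 10 μM positive, DMSO 0.5% negative; run in parallel with 48 h PbLuc assay at 37 °C, 5% CO2; viability by CellTiter-Glo luminescence, normalized to controls.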
For the compound `CN1C[C@H]2CN(Cc3cccc(OC(F)(F)F)c3)CCN2C1=O`, the cytotoxicity at 10 µM came out at 4.85%.
The figure for `CN(C)C[C@H]1O[C@H](Cc2cc(-c3ccccn3)on2)CC[C@@H]1O` is -3.15%; for `CC1=C(c2ccc(C)cc2)S(=O)(=O)N=C1N1CCc2ccccc21` it is -7.12%; for `COc1ccc(-c2cc(C(=O)NCCC(C)C)n(C)n2)cc1` it is 0%.
For the compound `COCCn1ccc2c(NC(=O)c3n[nH]c4c3CCCC4)cccc21`, the cytotoxicity at 10 µM stood at 10.3%.
In the case of `NC(=O)Cn1c(CO)cnc1SCC(=O)NCc1ccccc1`, the cytotoxicity at 10 µM stood at 0.252%.
The figure for `COC1COC2(CCN(Cc3ccco3)CC2)C1` (configuration not stated) is 8.62%; for `CCOc1cccc2c1OCC(=O)N(c1ccc3c(c1)OCO3)C2` it is 17.1%; for `CC(C)(C)c1csc(CCNC(=O)C(c2ccccc2)n2cnnn2)n1` (configuration not stated) it is 6.53%.
The figure for `CCOc1ccc(-n2nnc(C(=O)O)c2-c2ccncc2)cc1` is -4.14%; for `c1cnc(NCc2noc3c2CN(C2CCOCC2)CC3)nc1` it is -6.23%; for `C/N=C1/c2cc3cc(OC)ccc3n2CCN1C` it is 3.34%.
The figure for `Cc1cc2c(cc1Cl)C=CC1(CCN(CC(=O)N3CCOCC3)CC1)O2` is -1.7%.
Take `COc1cccc([C@@]2(O)CC[C@@H]3CN(C(=O)c4c[nH]nc4C)C[C@@H]32)c1`: the cytotoxicity at 10 µM amounted to 2.67%.
The figure for `COCCC(=O)N1CCC2(CC1)CN(C(C)=O)Cc1ccccc1O2` is 0.245%.
On to `COCC(=O)N1CCC2(CC1)CN(S(C)(=O)=O)Cc1ccccc1O2`, for which the cytotoxicity at 10 µM is 7.3%.
For the compound `Cc1ncc(CNC(=O)CCOc2ccccc2)c(C2CCCN2C)n1` (configuration not stated), the cytotoxicity at 10 µM is -1.03%.
The figure for `O=S(=O)(Nc1ccc(N2CCOCC2)cn1)c1cccc(F)c1` is -9.68%; for `COc1c(F)cc(NCC(=O)NC(C)(C#N)C2CC2)cc1F` (configuration not stated) it is -3.82%.
The figure for `Cc1cc(NC(=O)CNc2ccc(Br)cc2F)on1` is -28.1%.
The figure for `O=C(CC1OCCc2ccsc21)NCC1CC1` (configuration not stated) is 7.18%; for `CN(Cc1ccc2c(c1)OCO2)Cc1nc(-c2ccco2)no1` it is -1.64%.
As to `Cn1ncnc1CCNC(=O)c1cc(Cl)c(Cl)n1C`, the cytotoxicity at 10 µM is -5.12%.
The figure for `COc1ccc(S(=O)(=O)N2CCC(OCc3ccccn3)C2)cc1Br` (configuration not stated) is 2.24%.
The figure for `CNS(=O)(=O)c1ccc(CNC(=O)c2ccccn2)cc1` is 10.2%; for `Cc1cccc(C2(C(=O)NCC(C)CN3CCCC3=O)CC2)c1` (configuration not stated) it is -0.89%.
The figure for `CC(C)COC(C)C(=O)N1CCCC1` (configuration not stated) is 2.77%.
As for `Cc1cc(NC(C)C(=O)NCC(F)(F)F)nc(-c2ccncc2)n1` (configuration not stated), the cytotoxicity at 10 µM was found to be 4.96%.
On to `CNC(=O)C1CCCN(C(=O)C2CCC2)C1` (configuration not stated), for which the cytotoxicity at 10 µM is -4.47%.
The figure for `Cc1csc(CNc2cnn(CC(F)(F)F)c2)n1` is 5.19%; for `O=C1CCN(C(=O)c2ncoc2-c2ccco2)c2ncccc2N1` it is -3.58%.
The figure for `CSCCC(C)NC(=O)N1CCSC(C)(C)C1` (configuration not stated) is 5.89%; for `O=C(c1ccncc1)N1CCCC1c1cccc(Br)c1` (configuration not stated) it is 16.9%.
The figure for `CN(C)C(=O)N1CCN(C(=O)c2ccn3cncc3c2)CC1` is -9.96%; for `FC(F)(F)c1cc(NCCCn2cccn2)nc(-c2cccnc2)n1` it is 8.06%; for `Cn1ccnc(Sc2cccc(C#N)c2)c1=O` it is 4.64%.
`CC(NCc1ccc(Cl)o1)c1nnc2n1CCCC2` (configuration not stated): the cytotoxicity at 10 µM was -15.9%.
The figure for `CNC(=O)NC(=O)CN1CCC(c2c[nH]c3ccc(OC)cc23)CC1` is 21.4%; for `Cc1ccccc1C(=O)NCc1ccc(N2CCNC(=O)C2)cc1` it is -9.67%; for `CN(CC(N)=O)S(=O)(=O)c1ccc(F)cc1Cl` it is -11.9%.
The figure for `COCC(=O)N(C)Cc1cccc(Cl)c1` is -10.8%; for `COc1ccc(CNC(=O)NC2CCC(O)CC2)c(C(F)(F)F)c1` (configuration not stated) it is -12%.
The figure for `CCC(=O)N1CCN(C(=O)c2cn3ccsc3n2)[C@H]2CS(=O)(=O)C[C@H]21` is 4.95%.
In the case of `CN(Cc1cc(C2CC2)[nH]n1)C(=O)c1cnn2ccn(C)c12`, the cytotoxicity at 10 µM is -3.67%.
On to `CCC(CO)N(Cc1ccc(C(=O)O)cc1)Cc1ccsc1` (configuration not stated), for which the cytotoxicity at 10 µM stood at 2.17%.
The figure for `CCc1cnc(C)nc1NC1CC(=O)N(CC)C1` (configuration not stated) is 1.07%; for `CSCCC(O)C(=O)N1CCC(OCc2cccnc2)CC1` (configuration not stated) it is 3.96%.
Consider `COc1ccc2c(c1)OCC(Cc1ccc(N(C)C)nc1)C2` (configuration not stated), for which the cytotoxicity at 10 µM amounted to 2.77%.
The figure for `Cc1cc(N2CCN(C(=O)Cc3c(C)nc(C)[nH]c3=O)CC2)cc(C)n1` is 9.66%.
The figure for `O=C(Cc1ccc(CO)cc1)N1CCN(c2ccccc2Cl)C(=O)C1` is 6.39%; for `Cc1ccc2c(c1)SCC(=O)N2Cc1noc(C2CCCO2)n1` (configuration not stated) it is -0.0938%; for `CC(C)=CCC1(C(=O)O)CCCN(c2ccnc(N)n2)C1` (configuration not stated) it is -13.7%.
The figure for `CN(C)c1ccccc1C(=O)N1C[C@@H](CN2CCC(O)CC2)[C@@H](CO)C1` is 3.11%; for `CCC1CN(C(=O)c2ccccc2N(C)C)CCN1C(C)C` (configuration not stated) it is -0.238%.
`CCc1[nH]c2c(CNC(=O)C3CCN(C)C3)cc(C)cc2c1C` (configuration not stated): the cytotoxicity at 10 µM was -7.71%.
For the compound `CC(NCc1cc(O)c2cccc(F)c2n1)c1ccc(S(C)(=O)=O)cc1` (configuration not stated), the cytotoxicity at 10 µM stood at 4.03%.
The figure for `c1cn(CC2CCOCC2)c(-c2cc(CN3CCCC3)cs2)n1` is -2.96%.
The figure for `O=C1CCOCCN1Cc1ccc(C(F)(F)F)c(F)c1` is -7.63%; for `COCCc1noc(CN(C)C(=O)C2COc3ccccc3C2)n1` (configuration not stated) it is 8.63%.
Regarding `CN(C)CCN1CC(C(=O)N2CCC(c3cc(=O)[nH]cn3)CC2)CC1=O` (configuration not stated), the cytotoxicity at 10 µM is -2.34%.
The figure for `CS(=O)(=O)N[C@H]1CN(CCOCc2ccccc2)C[C@@H]1C1CC1` is -1.1%; for `Clc1cc(NCc2nccs2)nc2[nH]ccc12` it is 6.58%; for `CCCc1ccc(OC23CCCN(CC2)C3)c(OC)c1` (configuration not stated) it is -17.3%.
The figure for `C[C@@H]1CN(Cc2c[nH]c(CC3CCCC3)n2)CC[C@]1(C)O` is 3.69%.
The figure for `CCn1c(CN2CCCC2)nnc1C1CCN(Cc2cccnc2)CC1` is 3.33%.
For `Cc1cc(-c2nn(C)c(Cl)c2CN2CCOCC2CC(N)=O)no1` (configuration not stated), the cytotoxicity at 10 µM amounted to 3.3%.
For `Cc1ccccc1-c1cccc(CN2C[C@H]3C(=O)NC[C@@]3(C(=O)O)C2)c1`, the cytotoxicity at 10 µM is -0.147%.
On to `CCN(Cc1ccncc1)C(=O)CCn1c(C)cc2ccccc21`, for which the cytotoxicity at 10 µM is -3.38%.
The figure for `O=S1(=O)COCCN1Cc1cccc(Cl)c1` is -11.4%; for `Cn1cccc1C(=O)N1CCCN(CCCc2ccccc2)CC1` it is -16.4%; for `CCC1CN(C(=O)c2ccc(=O)[nH]c2)CCC(=O)N1Cc1ccccc1` (configuration not stated) it is -17.6%.
The figure for `Cc1nn(C)cc1-c1cc(C(F)(F)F)c2c(C)nn(CC(=O)O)c2n1` is -4.79%; for `Cc1nc(CNC(=O)N(C)Cc2cnn(C)c2)cs1` it is -14.3%.
The figure for `CN(Cc1ccccc1)CC(O)Cn1cnc2ccc(Br)cc2c1=O` (configuration not stated) is -9.04%.
For `Cc1nnc2n1CCN(C(C(=O)NC(C)C)c1ccccc1)C2` (configuration not stated), the cytotoxicity at 10 µM was -5.92%.
The figure for `O=C(Nc1nccs1)NC1CCN(Cc2ccccc2)CC1` is -7.07%; for `Cc1nc(C(=O)N2CCCN(Cc3cnn(C)c3)CC2)ccc1C#N` it is -0.514%; for `CC(C)OCc1ccc(CNC(=O)CC(F)(F)F)cc1` it is -2.26%.
The figure for `CCCc1nc(CN2CCOC(Cn3cncn3)C2)no1` (configuration not stated) is -7.03%.
The figure for `Cc1ccccc1Cc1cnc(NC(=O)C2CNC(=O)N2)s1` (configuration not stated) is -3.37%; for `O=C(COc1ccc2c(c1)CCC2)N1CCOCC1c1ncon1` (configuration not stated) it is -10.2%; for `O=C(NCCNc1ccccn1)N1CCSCC1` it is -9.58%.
`CS(=O)(=O)NCC1CCCN(C(=O)c2ccc(Cl)o2)C1` (configuration not stated): the cytotoxicity at 10 µM is -10.2%.
The figure for `O=C(COCC1CC1)N1CCCC(n2ccnc2)C1` (configuration not stated) is 0.0481%; for `CNS(=O)(=O)c1cccc(CNC(=O)c2c(C)nn(C)c2C)c1` it is 9.26%.
The figure for `COc1ccccc1OCCC(=O)N1CCCC1Cn1cc(C)cn1` (configuration not stated) is 6.02%.
The figure for `c1cnnc(N2CCCC(NCc3ccc(-n4ccnc4)cc3)C2)c1` (configuration not stated) is 0.866%; for `CCOc1ccc(CC(=O)N2CCN(c3nccn3C)CC2)cc1` it is 6.85%; for `CCCC(=O)N(C)Cc1nc(N2CCCC2)ncc1-c1ccncc1` it is 9.76%.
On to `Cc1ccc(CN2C(=O)CCC23CCC(NCC2CCOC2)CC3)cc1` (configuration not stated), for which the cytotoxicity at 10 µM is -4.75%.
The figure for `CN(CCO)CC1COCCN1C(=O)C1(c2cccs2)CCCC1` (configuration not stated) is -9.06%; for `COCc1cncc2c1CCN(C(=O)c1cccc(C#N)c1)C2` it is -98.2%; for `CC(C)C(=O)N1CC[C@H]2N(C)CC[C@@]2(C(=O)N2CCOCC2)CC1` it is -0.449%.
The figure for `CC(C)NC(=O)[C@@H]1C[C@H]2NCC[C@H]2O1` is -96.9%; for `c1ccc(CN2C[C@@H]3CCCO[C@@H]3[C@H](Nc3ccccn3)C2)nc1` it is -7.39%.
The figure for `Cc1nc(CN2C(=O)COC3(CCN(Cc4nccs4)CC3)C2C)cs1` (configuration not stated) is -10.4%; for `CCOC(=O)[C@]12CCCN(Cc3nccs3)C[C@H]1CN(CCN(C)C)C2` it is -9.82%.

The record behind these values is ChEMBL document CHEMBL4513216, “Probing the Open Global Health Chemical Diversity Library for Multistage-Active Starting Points for Next-Generation Antimalarials” (ACS Infect Dis, 2020).
